Data reported in article PMC8500343 (Pharmacology Research & Perspectives, 2021).
“And” between values parts separate entries of the source, which are not always exact repeats. Identical values can stand only once. Like-named read-outs stand apart in the source and are kept apart here.

Legend:
Bioequivalence part = type: in vivo, human (healthy adult subjects); details: for t 1/2 / AUC(0-t) / AUC(0-inf): mean (SD); for AUC(0-t): AUC0–last; for AUC(0-inf): AUC0–∞; for Geometric means ratio, AUC0–last / Geometric means ratio, AUC0–∞ / Geometric means ratio, C max: Group 1, FDC vs. free combination, Treatment A/B, fasted; for CVw (intrasubject coefficient of variation), AUC0–last / CVw (intrasubject coefficient of variation), AUC0–∞ / CVw (intrasubject coefficient of variation), C max: Group 1, Treatment A/B
How it was run: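 Single-centre, open-label, randomized two-period crossover in healthy adult men and women. Single oral doses were given after an overnight fast of at least 10 h: fixed-dose tablet (10/40 mg) versus 10 mg macitentan plus 40 mg Canadian-sourced tadalafil tablets. Plasma was sampled predose to 216 h and assayed by LC-MS/MS. Noncompartmental PK gave GMR 90% CIs against 80.00–125.00 limits and intrasubject CV.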

Food effect part = type: in vivo, human (healthy adult subjects); details: for Geometric means ratio, AUC0–last / Geometric means ratio, AUC0–∞ / Geometric means ratio, C max: Treatment C/D; for t 1/2 / AUC(0-t) / AUC(0-inf) / mean C max higher under fed (test) compared with fasted (reference) conditions: Group 2, FDC; for CVw (intrasubject coefficient of variation), AUC0–last / CVw (intrasubject coefficient of variation), AUC0–∞ / CVw (intrasubject coefficient of variation), C max: Group 2, Treatment C/D; for AUC(0-t): AUC0–last; for AUC(0-inf): AUC0–∞; for mean C max higher under fed (test) compared with fasted (reference) conditions: arithmetic means
How it was run: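 Healthy adults in a randomized two-way crossover, sequence C-D or D-C. Single oral fixed-dose tablet (10/40 mg) was given fed or fasted; both arms fasted overnight for at least 10 h. Fed dosing followed a high-fat, high-calorie breakfast per FDA guidance, eaten within 30 min. Plasma was sampled predose to 216 h and assayed by LC-MS/MS. Noncompartmental PK gave GMR 90% CIs against 80.00–125.00 limits.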

[1] = Stability in plasma samples; type: in vitro ADME, human
[2] = no reference given; cited from earlier work
[3] = cited from earlier work
[4] = Group 1, FDC, fasted (Treatment A)
[5] = Group 1, free combination, fasted (Treatment B)
[6] = both, human, plasma, oral, Group 1, FDC, fasted (Treatment A)
[7] = both, human, plasma, oral, Group 1, free combination, fasted (Treatment B)
[8] = fasted (Treatment D), mean (SD)
[9] = both, human, plasma, oral, fed (Treatment C), mean (SD)
[10] = both, human, plasma, oral, fasted (Treatment D), mean (SD)
[11] = in the presence of macitentan and metabolite

Compound	t 1/2 (Bioequivalence part; [4])	t 1/2 (Bioequivalence part; [5])	AUC(0-t) (Bioequivalence part; [6])	AUC(0-t) (Bioequivalence part; [7])	AUC(0-inf) (Bioequivalence part; [6])	AUC(0-inf) (Bioequivalence part; [7])	Geometric means ratio, AUC0–last (Food effect part; Group 2, FDC fed vs. fasted)	Geometric means ratio, AUC0–∞ (Food effect part; Group 2, FDC fed vs. fasted)	Geometric means ratio, C max (Food effect part; Group 2, FDC fed vs. fasted)	t 1/2 (Food effect part; [8])	t 1/2 (Food effect part; fed (Treatment C), mean (SD))	CVw (intrasubject coefficient of variation), AUC0–last (Food effect part)	CVw (intrasubject coefficient of variation), AUC0–∞ (Food effect part)	CVw (intrasubject coefficient of variation), C max (Food effect part)	AUC(0-t) (Food effect part; [9])	AUC(0-inf) (Food effect part; [10])	AUC(0-inf) (Food effect part; [9])	stability in plasma samples at room temperature ([1]; in the presence of tadalafil)	stability in plasma samples, freeze/thaw cycles ([1]; in the presence of tadalafil)	Geometric means ratio, AUC0–last (Bioequivalence part)	further results
NS(=O)(=O)Nc1ncnc(OCCOc2ncc(Br)cn2)c1-c1ccc(Br)cc1 [Aprocitentan]	50.7 (9.99) h	49.4 (6.92) h	20900 ng·h/mL	20800 ng·h/mL	22600 ng·h/mL	22500 ng·h/mL	104.50%	103.98%	107.25%	49.7 (7.63) h	49.4 (6.02) h	7.2%	7.0%	7.4%	18900 ng·h/mL	19500 ng·h/mL	20300 ng·h/mL	at least 26 h	5 freeze/thaw cycles		C max (Food effect part; Group 2, FDC 10/40 mg, fasted (Treatment D), mean (SD)): 165 (29.3) ng/ml; 90% CI of GMRs for all 3 PK parameters versus equivalence limits (Food effect part; Group 2, FDC fed vs. fasted): within the equivalence limits
CCCNS(=O)(=O)Nc1ncnc(OCCOc2ncc(Br)cn2)c1-c1ccc(Br)cc1 [Macitentan]	13.9 (2.87) h		5850 ng·h/mL	5800 ng·h/mL	5930 ng·h/mL	5900 ng·h/mL	102.32%	102.13%	116.10%		14.1 (2.50) h	6.6%	6.4%	12.4%	6430 ng·h/mL	6340 ng·h/mL	6540 ng·h/mL	at least 26 h	5 freeze/thaw cycles	100.96%	Geometric means ratio, AUC0–∞ (Bioequivalence part): 100.66%; Geometric means ratio, C max (Bioequivalence part): 101.49%; CVw (intrasubject coefficient of variation), AUC0–last (Bioequivalence part): 9.6%; CVw (intrasubject coefficient of variation), AUC0–∞ (Bioequivalence part): 9.5%; CVw (intrasubject coefficient of variation), C max (Bioequivalence part): 11.2%; Tmax (Bioequivalence part; Group 1, free combination, fasted (Treatment B), median (range)): 10.0 (3.55–12.0) h; Tmax (Bioequivalence part; both, human, plasma, oral): 10 h; half-life (Bioequivalence part; both, human, plasma, oral): 14.6 h; 90% CI for the GMR of C max versus equivalence limits (80.00% to 125.00%) (Food effect part; Group 2, FDC fed vs. fasted): outside the equivalence limits; C max geometric means ratio, test higher compared to reference (Food effect part; Group 2, FDC fed vs. fasted): 16.10%; mean C max higher under fed (test) compared with fasted (reference) conditions (Food effect part): approximately 15.9%; Tmax (Food effect part; both, human, plasma, oral): 10 h; half-life (Food effect part; both, human, plasma, oral): 15.5 h; AUC(0-t) (Food effect part; [10]): 6220 ng·h/mL; biopharmaceutical classification system (BCS) class [2]: 2
CN1CC(=O)N2[C@H](c3ccc4c(c3)OCO4)c3[nH]c4ccccc4c3C[C@@H]2C1=O [Tadalafil]	22.8 (7.76) h	22.7 (7.26) h	20600 ng·h/mL	20800 ng·h/mL	20700 ng·h/mL	20900 ng·h/mL	111.07%	111.04%	144.97%	23.4 (6.64) h		9.9%	9.9%	17.7%	22300 ng·h/mL	19900 ng·h/mL	22500 ng·h/mL			98.87%	Geometric means ratio, AUC0–∞ (Bioequivalence part): 98.82%; Geometric means ratio, C max (Bioequivalence part): 88.30%; CVw (intrasubject coefficient of variation), AUC0–last (Bioequivalence part): 11.3%; CVw (intrasubject coefficient of variation), AUC0–∞ (Bioequivalence part): 11.3%; CVw (intrasubject coefficient of variation), C max (Bioequivalence part): 16.1%; Tmax (Bioequivalence part; both, human, plasma, oral): 2.5 h; intersubject variability in C max (Food effect part; FDC under fasting conditions): 34.0%; C max geometric means ratio, test higher compared to reference (Food effect part; Group 2, FDC fed vs. fasted): 45% and 44.97%; mean C max higher under fed (test) compared with fasted (reference) conditions (Food effect part): approximately 42.5%; Tmax (Food effect part; both, human, plasma, oral): 2.5 h; half-life (Food effect part; both, human, plasma, oral): 24.5 h; AUC(0-t) (Food effect part; [10]): 19700 ng·h/mL; Cmax (Food effect part; both, human, plasma, oral, geometric mean of tadalafil C max under fed conditions, FDC formulation, fed): 666 ng/mL; ratio of geometric mean tadalafil C max, FDC formulation vs. tadalafil (Food effect part; fed conditions, 666 ng/ml vs. 586 ng/ml (ref 21)): 1.14; stability in plasma samples at room temperature [1, 11]: at least 24 h; stability in plasma samples at −20 and −70℃ [1, 11]: 127 days; stability in plasma samples, freeze/thaw cycles [1, 11]: 5 freeze/thaw cycles; biopharmaceutical classification system (BCS) class [2]: 2; geometric mean of tadalafil C max under fed conditions ([3]; tadalafil alone, fed): 586 ng/mL; C max ([3]; tadalafil in a fasted state, another study): 614 ng/mL
